# Assay outcomes: PubChem BioAssay, The Scripps Research Institute Molecular Screening Center
# An excerpt weighted towards active compounds, which were near 4.6% of everything screened.
# CHO parental Ca – counter-screen: ATP calcium response change in parental CHO cells; parental CHO-K1, ATP-induced calcium, Fluo-8 fluorescence; inhibition, % at 5.6 µM; actives 0.63% (n = 330,000); AID 463079;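 active = inhibition above that plate's mean sample inhibition plus 3 SD, cut at about 26% in these data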;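 note: 0% = ATP-challenged DMSO wells and 100% = DMSO wells without ATP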
#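 test system = CHO parental line | reagent = ATP stimulus | measured by = intracellular calcium via Fluo-8 no-wash fluorescent dye | control set = ATP and no-ATP DMSO wells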
# OX1R antag-1 – antagonists of human orexin 1 receptor; O43613; CHO/OX1R cells, Fluo-8 calcium fluorescence, orexin A; inhibition, % at 5 µM; actives 0.43% (n = 330,000);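 active = inhibition above its plate's threshold, mean inhibition of all tested compounds on the plate plus 3 SD, cut at about 37% in these data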;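 note: 0% = orexin A challenge wells and 100% = SB-334867-A antagonist wells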
# Target sequence (O43613 whole entry, looked up): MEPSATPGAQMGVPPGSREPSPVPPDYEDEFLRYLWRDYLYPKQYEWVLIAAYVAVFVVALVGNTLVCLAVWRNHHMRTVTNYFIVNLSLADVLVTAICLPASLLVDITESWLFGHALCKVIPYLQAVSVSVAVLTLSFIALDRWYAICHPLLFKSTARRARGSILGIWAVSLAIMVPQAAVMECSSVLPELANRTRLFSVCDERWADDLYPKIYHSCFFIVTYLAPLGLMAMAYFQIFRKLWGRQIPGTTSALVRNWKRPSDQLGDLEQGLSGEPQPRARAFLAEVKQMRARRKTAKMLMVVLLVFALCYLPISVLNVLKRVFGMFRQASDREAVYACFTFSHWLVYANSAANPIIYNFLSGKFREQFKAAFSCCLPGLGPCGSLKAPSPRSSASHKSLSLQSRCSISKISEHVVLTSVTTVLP
# OX1R antag-2 – OX1R (human) antagonism; OX1R-expressing cells, FRET antagonist read-out; O43613; actives 1.8% (n = 330,000); inhibition, % at 6.6 µM; AID 485270; in the data active = inhibition mostly above about 38%, no sharp cut-off; inactive = mostly below about 40%;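 note: 0% = agonist challenge alone and 100% = reference antagonist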
# GPR7 antagonist – blocks human GPR7 receptor signaling | AID 1861 | actives 1.1% (n = 290,000) | GPR7-expressing cells, fluorescence antagonist assay | inhibition, % at 4.4 µM | P48145; in the data active = inhibition above about 16%, passing the limit was not always enough;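 note: cells stimulated with the agonist NPW; 0% = agonist with vehicle and 100% = vehicle without agonist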
# TAAR1 ag – human TAAR1 agonism; Q96RJ0; CHO RD-HGA16 TAAR1, Fluo-8 calcium fluorescence; vehicle wells 0%, saturating PEA agonist 100%; activation, % at 3 µM; actives 0.99% (n = 360,000); AID 624467;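 active = activation above the mean activation of all test compounds in the run plus 3 SD, cut at about 38% in these data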
# Target sequence (Q96RJ0 whole entry, looked up): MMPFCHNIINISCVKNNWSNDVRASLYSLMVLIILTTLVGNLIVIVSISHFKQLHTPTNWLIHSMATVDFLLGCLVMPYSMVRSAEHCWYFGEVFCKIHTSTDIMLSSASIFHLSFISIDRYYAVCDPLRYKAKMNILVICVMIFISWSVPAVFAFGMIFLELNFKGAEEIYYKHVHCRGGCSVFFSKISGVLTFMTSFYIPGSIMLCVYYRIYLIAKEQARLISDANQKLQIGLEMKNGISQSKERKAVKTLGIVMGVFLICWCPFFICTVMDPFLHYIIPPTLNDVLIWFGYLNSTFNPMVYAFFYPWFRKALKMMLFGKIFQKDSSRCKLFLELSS
#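 System: CHO-derived RD-HGA16 cells with stable Gα16 and human TAAR1. Times: 17-24 h plating, Fluo-8 75 min 37 °C, 30 min RT. Measured by: calcium-sensitive Fluo-8 signal, excitation 470-495, emission 515-575 nm. Read-out basis: % activation relative to PEA EC100 response. Control set: DMSO and PEA EC100. Repeats: no replicates (n 1).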
# TAAR1 antagonist – antagonists of human TAAR1; Q96RJ0; actives 1.5% (n = 360,000); inhibition, % at 3 µM; CHO RD-HGA16 TAAR1, Fluo-8 calcium fluorescence, antagonist; AID 624466;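 active = inhibition above a per-plate cutoff, the mean inhibition of test compounds on that plate plus 3 SD, cut at about 49% in these data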;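 note: 0% = DMSO plus EC80 beta-PEA response and 100% = DMSO alone without agonist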
#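 Test system: hTAAR1-expressing CHO RD-HGA16 cells, Gα16-coupled; Probe or stimulus: EC80 β-phenethylamine stimulus; Compound dosing: single nominal final test compound concentration of 3 µM; Timing: 140 s kinetic read after compound, 140 s after agonist; Signal: Fluo-8 calcium-sensitive fluorescence; Measure: % inhibition of agonist calcium response; Controls: DMSO and EC80 PEA controls.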
# OX1R HTRF confirm – confirmation of human orexin 1 receptor antagonists, HTRF format; AID 492964; OX1R-expressing cells, HTRF antagonist assay; shares compounds with OX1R antag-2; inhibition, % at 6.6 µM; actives 49% (n = 1,800); in the data active = inhibition above about 55%;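 note: CHO cells expressing OX1R stimulated with orexin A at about EC80; 0% = agonist challenge alone and 100% = reference antagonist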
# CHO-K1 HTRF cnt – signal in parental CHO-K1 cells, OX1R antagonist counter-screen; shares compounds with OX1R antag-2; HTRF counterscreen; inhibition, % at 6.6 µM; actives 48% (n = 1,800); in the data active = inhibition above about 17%;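 note: 0% = agonist challenge with vehicle and 100% = vehicle alone without agonist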
# TAAR1 nonsel count – nonselective antagonist in TAAR1 antagonist counter-screen. shares compounds with TAAR1 antagonist. counterscreen cell line, calcium fluorescence, antagonist mode. inhibition, % at 3 µM. actives 77% (n = 2,400). AID 651780; in the data active = inhibition above about 22%;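 note: CHO-Ga16 host cells stimulated with ATP at an EC80 level; 0% = agonist EC80 plus vehicle and 100% = vehicle without agonist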
# TAAR1 ant conf – human TAAR1 antagonism, confirmed | shares compounds with TAAR1 antagonist | TAAR1-expressing cells, fluorescence antagonist read-out | inhibition, % at 3 µM | actives 40% (n = 2,400) | AID 651785; in the data active = inhibition above about 49%;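 note: CHO-Ga16 host cells challenged with agonist PEA near its EC80; 0% = agonist at EC80 plus vehicle and 100% = vehicle with no agonist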
# Ga16 ag counter-1 – nonselective Ga16 agonist in TAAR1 antagonist counter-screen; shares compounds with TAAR1 antagonist; Ga16-expressing cells, calcium fluorescence, agonist counterscreen; activation, % at 3 µM; actives 18% (n = 2,400); AID 651953; in the data active = activation above about 12%;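 note: 0% = vehicle wells and 100% = saturating stimulus response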
# TAAR1 ag count – counter-screen for human TAAR1 antagonists: TAAR1 agonists | shares compounds with TAAR1 antagonist | hTAAR1 cell line, fluorescence activation, agonist mode | activation, % at 3 µM | actives 2% (n = 2,400); in the data active = activation above about 37%;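 note: CHO cells stably expressing TAAR1 with calcium dye readout; 0% = DMSO vehicle and 100% = full agonist response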
# TAAR1 ag conf – confirmation of human TAAR1 agonists. shares compounds with TAAR1 ag. CHO RD-HGA16 TAAR1, Fluo-8 calcium fluorescence; scaled: DMSO 0%, maximal phenethylamine 100%. activation, % at 3 µM. actives 82% (n = 2,400). AID 651783;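 active = activation above a cutoff set at the run's mean compound activation plus 3 SD, cut at about 39% in these data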
# Ga16 ag counter-2 – nonselective agonist in parental cells, TAAR1 agonist counter-screen | shares compounds with TAAR1 ag | CHO-Ga16 parental, Fluo-8 calcium fluorescence; normalized to maximal ATP response, DMSO zero | activation, % at 3 µM | actives 50% (n = 2,400) | AID 651787;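 active = activation above the run cutoff, the mean activation over all tested wells plus 3 SD, cut at about 12% in these data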;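 note: 0% = DMSO wells and 100% = maximal ATP response on the peak over basal ratio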
# TAAR1 desensitize – human TAAR1 agonist that also desensitizes the receptor. shares compounds with TAAR1 ag. CHO RD-HGA16 hTAAR1, Fluo-8 calcium, beta-PEA response inhibition. inhibition, % at 3 µM. actives 46% (n = 2,400). AID 651951;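 active = inhibition above the run cutoff, the mean inhibition of all test compounds plus 3 SD, cut at about 49% in these data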;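 note: beta-PEA stimulus applied at its EC80; loss of beta-PEA calcium signal after compound pretreatment read as receptor desensitization; 0% = DMSO with beta-PEA at EC80 and 100% = DMSO alone without agonist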
# Ga16 nonsel ant – nonselective Ga16 antagonist in TAAR1 agonist counter-screen; actives 39% (n = 2,400); inhibition, % at 3 µM; AID 651952; CHO-Ga16 ATP-induced calcium, Fluo-8 fluorescence; shares compounds with TAAR1 ag;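 active = inhibition above the plate's mean compound inhibition plus 3 SD, computed per plate, cut at about 22% in these data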;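 note: 0% = EC80 ATP with DMSO and 100% = DMSO wells without ATP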
# Numbers without * were called inactive; / = no result given.
SMILES,CHO parental Ca,OX1R antag-1,OX1R antag-2,GPR7 antagonist,TAAR1 ag,TAAR1 antagonist,TAAR1 nonsel count,TAAR1 ant conf,Ga16 ag counter-1,TAAR1 ag count,others
COc1ccc(-n2nnnc2C(c2ccnc3ccccc23)N2CCC(n3c(=O)[nH]c4ccccc43)CC2)cc1 (configuration not stated),/,/,/,/,17,18,/,/,/,/,
Nc1cc(Cl)cc(Cl)c1,-6,1,10,/,2,-7,/,/,/,/,
Cc1nc(CCl)cc(=O)[nH]1,-7,-8,21,-5,2,8,/,/,/,/,
COc1ccc(-n2nnnc2C(c2cccs2)N2CCC(n3c(=O)[nH]c4ccccc43)CC2)cc1 (configuration not stated),/,/,/,/,12,71*,18,46,8,26,
CC(C)CC12CN3CCN(CC(C3)/C1=N/O)C2,-1,14,12,-7,4,-5,/,/,/,/,
Cn1c2ccccc2c2c(C(=O)N3CCC4(CC3)OCCO4)cn(C3CCCC3)c(=O)c21,-10,-19,12,-5,20,56*,23*,42,10,9,
Cc1cccc(C)c1-n1nnnc1C(c1cc2ccccc2o1)N1CCC(n2c(=O)[nH]c3ccccc32)CC1 (configuration not stated),/,/,/,/,0,37,/,/,/,/,
COc1ccc(-n2nnnc2C(C2CC2)N2CCC(n3c(=O)[nH]c4ccccc43)CC2)cc1 (configuration not stated),/,/,/,/,32,72*,19,51*,11,18,
O=c1c(C=Nc2cccnc2Cl)c(O)n(CCCCl)c(=O)n1C1CCCCC1,-2,-28,3,3,2,6,/,/,/,/,
O=P(Oc1ccccc1)(Oc1ccccc1)C(O)c1ccccc1 (configuration not stated),-12,-17,34,/,11,0,/,/,/,/,
O=c1[nH]c2ccccc2n1C1CCN(C(c2cccs2)c2nnnn2-c2ccc3c(c2)OCCO3)CC1 (configuration not stated),/,/,/,/,23,59*,16,42,9,28,
COc1cccc(NP(=O)(Oc2ccccc2)Oc2ccccc2)c1,-27,-16,28,10,6,72*,27*,49*,8,7,
O=c1[nH]c2ccccc2n1C1CCN(Cc2ccc(-c3[nH]c4cc5ncnc5cc4nc3-c3ccccc3)cc2)CC1,/,/,/,/,5,67*,21,40,6,12,
CC(C)C[C@@H]1NC(=O)[C@H](Cc2ccccc2)N(C)C(=O)[C@H](C)NC(=O)c2ccccc2NC(=O)[C@H](Cc2ccc(O)cc2)N(C)C1=O,-15,-18,10,/,10,70*,32*,52*,8,8,
CN1CCN(CC(=O)Nc2ccc([N+](=O)[O-])cc2C(=O)c2ccccc2)CC1,1,-35,31,1,5,104*,2,-1,1,4,
O=c1c2ccccc2nc(-c2ccco2)n1-c1ccc(Br)cc1,-42,-28,20,-21,1,16,/,/,/,/,
Nc1ccc2nonc2c1[N+](=O)[O-],2,-5,83*,-12,72*,23,/,/,/,/,OX1R HTRF confirm=48;CHO-K1 HTRF cnt=91*;TAAR1 ag conf=3;Ga16 ag counter-2=25*;TAAR1 desensitize=4;Ga16 nonsel ant=9
O=c1[nH]sc2cc(F)ccc12,/,/,/,-9,26,15,/,/,/,/,
CN(C)C1(CNC(=O)Cc2ccccc2F)CCCCC1,-10,1,4,-4,-1,-3,/,/,/,/,
c1ccc(C2CC2)c(OCC2=NCCN2)c1,-1,-10,9,/,24,-15,/,/,/,/,
CCN1CCC(N(C)C2CCCCC2)CC1,-3,-7,13,-13,4,-11,/,/,/,/,
O=c1[nH]c2ccccc2o1,-6,4,9,8,0,6,/,/,/,/,
c1ccc2cc(CC3=NCCN3)ccc2c1,-21,-12,17,-3,87*,66*,/,/,/,/,TAAR1 ag conf=98*;Ga16 ag counter-2=3;TAAR1 desensitize=87*;Ga16 nonsel ant=4
O=C(CN1CCOCC1)NCC(=O)Nc1ccc(Br)cc1C(=O)c1ccccc1,-12,-8,4,-1,2,21,/,/,/,/,
O=c1[nH]c2ccccc2n1C1CCN(C(c2cc3ccccc3o2)c2nnnn2Cc2ccccc2)CC1 (configuration not stated),/,/,/,/,12,62*,28*,53*,7,12,
CN1CCN(C(=O)COc2ccc(S(=O)(=O)Nc3ccc(Cl)cc3)cc2)CC1,/,/,/,/,7,3,/,/,/,/,
CC(C)C12CN3CCN(CC(C3)/C1=N\O)C2,-10,-18,13,0,-3,108*,5,10,0,0,
O=P(Oc1ccccc1)(Oc1ccccc1)C(Nc1ccccc1)c1ccccc1 (configuration not stated),-23,-31,11,-2,1,88*,25*,57*,3,4,
CCOC(=O)CC(SP1(=S)OCC2(CC=CCC2)CO1)C(=O)OCC (configuration not stated),/,/,/,/,8,70*,39*,61*,9,7,
